This passage reports viability, differential viability (reversal) and inhibition results from PubChem BioAssay.

Structures are written as SMILES. Calls of active or inactive are those of the source. Rule as the data show it, unless noted: active = inhibition above about 30%; inactive = the rest.

A short description of assay [1]: HUVEC growth inhibition – cell-based, human, primary screen (AID 575;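 active = viability at or below 30% in both replicate assays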;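 also: 100% = median of untreated cell wells with 0.1% DMSO on each plate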). The conditions noted are these: HUVEC proliferation, CellTiter-Glo luminescence, 72 h; at 10 µM; stronger effect = lower value. In a few lines: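 System: primary human umbilical vein endothelial cells; Quantity: 1250 endothelial cells in each well; Buffer or medium: supplemented EBM, 2% fetal bovine serum; Doses: one dose, 10 µM final, 0.1% DMSO; Incubation: 72 h compound incubation; Technique: ATP-based CellTiter-Glo luminescent read; Evaluation: percent of median DMSO-control luminescence; Controls: vehicle and MePR control wells.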
(In general: Cellular ATP, detected with luciferase, serves as a proxy for viable cell number.)

Assay [2] can be described thus: growth inhibitors of H69AR lung tumor, primary screen, human, duplicate replicates (AID 580;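 active = viability at or under a set limit in both replicates, limit being median viability minus 3 SD, cut at about 48% in these data, passing the limit was not always enough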;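 also: 100% = mean luminescence of untreated wells and 0% = no signal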). The following applies: H69AR lung tumor cells viability, ATP luminescence, 72 h; at 10 µM; stronger effect = lower value.
Assay [3] can be described thus: reversal of MRP1-mediated doxorubicin resistance, pilot screen, H69AR cells, doxorubicin co-treatment (AID 601;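 active = viability loss from added drug above about 55%, and viability with drug at most 40%, in both replicates, limit read from the data, passing the limit was not always enough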). The conditions noted are these: CellTiter-Glo, 72 h, at 10 µM; for differential viability (reversal): stronger effect = higher value.
The nature of assay [4]: 384-well plate pilot, post-Golgi transport modulator project, inhibition of yeast transport mutant growth (AID 636; in the data active = inhibition above about 31%). The following applies: absorbance 615 nm, about 18 h, stronger effect = higher value.
The nature of assay [5]: growth suppression of yeast trafficking mutant, preliminary HTS, modulators of trafficking downstream of Golgi apparatus project, 1536-format plate, OD 615 nm (AID 637). The conditions noted are these: yeast transport mutant growth, absorbance 615 nm, 18 h; stronger effect = higher value.
The mark [6] stands for this setting: H69AR cells + 2 uM doxorubicin, measured here: viability with 2 uM doxorubicin, stronger effect = lower value.
The mark [7] stands for this setting: H69AR cells, compound alone cytotoxicity.

The term viability denotes a read-out of living cells in per cent, often relative to untreated cells. As usually defined, the inhibition is the change of the read-out against control, counted positive when it falls. As for `C=Cn1c(N2CCOCC2)nc2c1c(=O)[nH]c(=O)n2C`, the viability in assay [1] is 98.8% (inactive); in assay [2] it was 97.1% (inactive); in assay [3] (setting [6]) it was 88.8%; in assay [3] (setting [7]), 97.1%. Further, in assay [3] (H69AR cells + 2 uM doxorubicin), the differential viability (reversal) was 8.31% (inactive). In addition, the inhibition in assay [4] was -4.8% (inactive); in assay [5], 1.59% (inactive).

For `Cc1onc(-c2c(Cl)cccc2Cl)c1C(=O)NCCCN1CCOCC1`, the viability in assay [1] was 108% (inactive); in assay [2], 100% (inactive); in assay [3] (setting [6]), 101%; in assay [3] (setting [7]), 100%. The differential viability (reversal) in assay [3] (H69AR cells + 2 uM doxorubicin) is -1.13% (inactive). Further, the inhibition was -2.5% (inactive) in assay [4] and -2.22% (inactive) in assay [5].

`O=C1CCCc2c1nn(-c1ccccc1)[n+]2[O-]`: the viability in assay [1] was 110% (inactive); in assay [2], 98.1% (inactive); in assay [3] (setting [6]), 96.5%; in assay [3] (setting [7]), 98.1%. Also, the differential viability (reversal) in assay [3] (H69AR cells + 2 uM doxorubicin) was 1.57% (inactive). The inhibition was -5.33% (inactive) in assay [4] and -5.4% (inactive) in assay [5].

On to `CCSc1ccccc1C(=O)NCc1ccc(S(N)(=O)=O)cc1`, for which the viability was 99.2% (inactive) in assay [1], 93.7% (inactive) in assay [2], 87.5% in assay [3] (setting [6]) and 93.7% in assay [3] (setting [7]). In addition, the differential viability (reversal) in assay [3] (H69AR cells + 2 uM doxorubicin) was 6.25% (inactive). Also, the inhibition is -5.2% (inactive) in assay [4] and -1.27% (inactive) in assay [5].

For the molecule `CC(=O)Nc1ccc(NC2=CC(=O)CC(C)(C)C2)cc1`, the viability is 109% (inactive) in assay [1], 109% (inactive) in assay [2], 85% in assay [3] (setting [6]) and 109% in assay [3] (setting [7]). Besides, the differential viability (reversal) in assay [3] (H69AR cells + 2 uM doxorubicin) is 24.2% (inactive). Besides, the inhibition is -3.38% (inactive) in assay [4] and 5.08% (inactive) in assay [5].

Take `Cc1ccc(NCc2nnc(SCC(=O)NCc3ccco3)n2CC2CCCO2)cc1Cl` (stereo not given): the viability is 85.6% (inactive) in assay [1], 88.5% (inactive) in assay [2], 95.8% in assay [3] (setting [6]) and 88.5% in assay [3] (setting [7]). Besides, the differential viability (reversal) in assay [3] (H69AR cells + 2 uM doxorubicin) was -7.28% (inactive). The inhibition in assay [4] is 5% (inactive); in assay [5], -3.17% (inactive).

Regarding `O=C(NCCN1CCCC1)C1COc2ccccc2O1` (stereo not given), the viability is 105% (inactive) in assay [1], 95.7% (inactive) in assay [2], 93.9% in assay [3] (setting [6]) and 95.7% in assay [3] (setting [7]). For the same molecule, the differential viability (reversal) in assay [3] (H69AR cells + 2 uM doxorubicin) is 1.77% (inactive). Also, the inhibition was -7.14% (inactive) in assay [4] and -3.02% (inactive) in assay [5].

Regarding `CCOC(=O)c1c(COC(=O)c2ccco2)nc2ccccc2[n+]1[O-]`, the viability in assay [1] is 90.3% (inactive); in assay [2], 87.2% (inactive); in assay [3] (setting [6]), 84.6%; in assay [3] (setting [7]), 87.2%. Further, in assay [3] (H69AR cells + 2 uM doxorubicin), the differential viability (reversal) is 2.55% (inactive). The inhibition in assay [4] was -5.73% (inactive); in assay [5] it was 3.97% (inactive).

With `CCOC(=O)N1CCN(C(=O)Nc2ccc(Cl)cc2)CC1`, the viability in assay [1] was 97.7% (inactive); in assay [2], 98.3% (inactive); in assay [3] (setting [6]), 83.4%; in assay [3] (setting [7]), 98.3%. Moreover, the differential viability (reversal) in assay [3] (H69AR cells + 2 uM doxorubicin) was 14.8% (inactive). The inhibition in assay [4] is -3.55% (inactive); in assay [5], 4.6% (inactive).

`COCCN(CC(=O)Nc1ccccc1C)S(=O)(=O)c1ccc(S(=O)(=O)N2CCCC2)cc1`: the viability in assay [1] was 101% (inactive); in assay [2], 95.7% (inactive); in assay [3] (setting [6]) it was 91.5%; in assay [3] (setting [7]), 95.7%. In addition, the differential viability (reversal) in assay [3] (H69AR cells + 2 uM doxorubicin) is 4.26% (inactive). Besides, the inhibition in assay [4] is -7.2% (inactive); in assay [5], 4.13% (inactive).

For `Cc1ccc(S(=O)(=O)NCCc2ccncc2)cc1`, the viability in assay [1] is 95.4% (inactive); in assay [2], 110% (inactive); in assay [3] (setting [6]) it was 100%; in assay [3] (setting [7]) it was 110%. Also, in assay [3] (H69AR cells + 2 uM doxorubicin), the differential viability (reversal) is 10.4% (inactive). Further, the inhibition is -2.47% (inactive) in assay [4] and -0.16% (inactive) in assay [5].

As to `CC1(C)CC(=O)c2cc(OCC(=O)N3CCN(c4ccccc4F)CC3)ccc2O1`, the viability in assay [1] was 99.1% (inactive); in assay [2] it was 91.8% (inactive); in assay [3] (setting [6]), 88.9%; in assay [3] (setting [7]), 91.8%. Besides, in assay [3] (H69AR cells + 2 uM doxorubicin), the differential viability (reversal) was 2.9% (inactive). Further, the inhibition is -0.13% (inactive) in assay [4] and 2.06% (inactive) in assay [5].

Regarding `COc1ccccc1-c1ccc(Nc2cccc(C(C)=O)c2)nn1`, the viability in assay [1] is 55.8% (inactive); in assay [2], 71.6% (inactive); in assay [3] (setting [6]) it was 55.8%; in assay [3] (setting [7]), 71.6%. For the same molecule, the differential viability (reversal) in assay [3] (H69AR cells + 2 uM doxorubicin) was 15.8% (inactive). Further, the figures for the inhibition in assay [4] and in assay [5] were -0.52% (inactive) and -4.92% (inactive), respectively.

`CC(=O)N1CCN(S(=O)(=O)c2ccc(S(=O)(=O)NCC(C)C)cc2)CC1`: the viability is 111% (inactive) in assay [1], 88.5% (inactive) in assay [2], 86.4% in assay [3] (setting [6]) and 88.5% in assay [3] (setting [7]). In addition, in assay [3] (H69AR cells + 2 uM doxorubicin), the differential viability (reversal) is 2.16% (inactive). Further, the figures for the inhibition in assay [4] and in assay [5] were -5.73% (inactive) and 0.16% (inactive), respectively.

In the case of `COC(=O)CN1C(=O)C2(C(C#N)=C(N)Oc3c2c(C)nn3-c2ccccc2)c2ccccc21` (stereo not given), the viability is 69.8% (inactive) in assay [1], 67.8% (inactive) in assay [2], 73.3% in assay [3] (setting [6]) and 67.8% in assay [3] (setting [7]). Further, in assay [3] (H69AR cells + 2 uM doxorubicin), the differential viability (reversal) is -5.54% (inactive). Besides, the inhibition in assay [4] is -6.32% (inactive); in assay [5], -1.43% (inactive).

Consider `Cc1ccc(NC(=O)C2CCCNC2=O)nc1` (stereo not given), for which the viability was 106% (inactive) in assay [1], 97.8% (inactive) in assay [2], 94% in assay [3] (setting [6]) and 97.8% in assay [3] (setting [7]). The differential viability (reversal) in assay [3] (H69AR cells + 2 uM doxorubicin) is 3.79% (inactive). Also, the inhibition is -0.13% (inactive) in assay [4] and -2.7% (inactive) in assay [5].

Regarding `COc1ccc(CCNS(=O)(=O)c2ccc3c(c2)OCCO3)cc1`, the viability is 109% (inactive) in assay [1], 103% (inactive) in assay [2], 92.6% in assay [3] (setting [6]) and 103% in assay [3] (setting [7]). The differential viability (reversal) in assay [3] (H69AR cells + 2 uM doxorubicin) is 10.1% (inactive). For the same molecule, the inhibition in assay [4] was -0.53% (inactive); in assay [5] it was -3.17% (inactive).

Regarding `CC1(c2ccncc2)Nc2ccccc2-c2nc3ccccc3n21` (stereo not given), the viability in assay [1] is 92.4% (inactive); in assay [2], 99.2% (inactive); in assay [3] (setting [6]), 101%; in assay [3] (setting [7]), 99.2%. In assay [3] (H69AR cells + 2 uM doxorubicin), the differential viability (reversal) is -2.33% (inactive). Moreover, the results for the inhibition in assay [4] and in assay [5] were -1.45% (inactive) and -0.95% (inactive), respectively.

Turning to `O=C(O)C1C2CCC(C2)C1C(=O)NCCCn1ccnc1` (stereo not given), the viability in assay [1] was 112% (inactive); in assay [2], 90.6% (inactive); in assay [3] (setting [6]) it was 84.4%; in assay [3] (setting [7]), 90.6%. Moreover, in assay [3] (H69AR cells + 2 uM doxorubicin), the differential viability (reversal) was 6.16% (inactive). Further, the results for the inhibition in assay [4] and in assay [5] were -7.24% (inactive) and -0.79% (inactive), respectively.

For the molecule `CCCN(CCC)CCCNS(=O)(=O)c1ccc2c(c1)oc(=O)n2C`, the viability in assay [1] was 92.2% (inactive); in assay [2], 94.7% (inactive); in assay [3] (setting [6]), 93.8%; in assay [3] (setting [7]) it was 94.7%. For the same molecule, the differential viability (reversal) in assay [3] (H69AR cells + 2 uM doxorubicin) was 0.825% (inactive). The inhibition in assay [4] is -4.4% (inactive); in assay [5] it was -4.44% (inactive).
